Values belong to the molecule of their own block, whether it stands above or below them. Active and inactive are the calls of the source. No cut-off for these calls is given here.
Tests used:
[1] = molecular target: Tropomyosin alpha-4 chain (Homo sapiens) (UniProt P67936); experiment: Binding affinity to TPM4 in human NCI-H23 cells at 1 uM by mass spectrometry based pull down assay; format: cell-based
[2] = molecular target: Actin-related protein 2 (Homo sapiens) (UniProt P61160); experiment: Binding affinity to ACTR2 in human NCI-H23 cells at 1 uM by mass spectrometry based pull down assay; format: cell-based
Summary of the method: (§1)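 NCI-H23 or NCI-H358 cells were grown and lysed. Lysates were incubated overnight at 4 °C with 1 μM biotinylated covalent probe or DMSO, then pulled down on streptavidin beads. Proteins were run on polyacrylamide gels and stained with Coomassie. Bands were excised, digested and identified by mass spectrometry.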

[3] = molecular target: Glutathione S-transferase P (Homo sapiens) (UniProt P09211); experiment: Binding affinity to GSTP1 in human NCI-H23 cells at 1 uM by mass spectrometry based pull down assay; format: cell-based
[4] = molecular target: B-cell receptor-associated protein 31 (Homo sapiens) (UniProt P51572); experiment: Binding affinity to BCAP31 in human NCI-H23 cells at 1 uM by mass spectrometry based pull down assay; format: cell-based
[5] = molecular target: Protein transport protein Sec16A (Homo sapiens) (UniProt O15027); experiment: Binding affinity to SEC16A in human NCI-H23 cells at 1 uM by mass spectrometry based pull down assay; format: cell-based
[6] = molecular target: Ribonucleoside-diphosphate reductase large subunit (Homo sapiens) (UniProt P23921); experiment: Binding affinity to RRM1 in human NCI-H23 cells at 1 uM by mass spectrometry based pull down assay; format: cell-based
Sequence of Ribonucleoside-diphosphate reductase large subunit (Homo sapiens) (P23921 whole entry): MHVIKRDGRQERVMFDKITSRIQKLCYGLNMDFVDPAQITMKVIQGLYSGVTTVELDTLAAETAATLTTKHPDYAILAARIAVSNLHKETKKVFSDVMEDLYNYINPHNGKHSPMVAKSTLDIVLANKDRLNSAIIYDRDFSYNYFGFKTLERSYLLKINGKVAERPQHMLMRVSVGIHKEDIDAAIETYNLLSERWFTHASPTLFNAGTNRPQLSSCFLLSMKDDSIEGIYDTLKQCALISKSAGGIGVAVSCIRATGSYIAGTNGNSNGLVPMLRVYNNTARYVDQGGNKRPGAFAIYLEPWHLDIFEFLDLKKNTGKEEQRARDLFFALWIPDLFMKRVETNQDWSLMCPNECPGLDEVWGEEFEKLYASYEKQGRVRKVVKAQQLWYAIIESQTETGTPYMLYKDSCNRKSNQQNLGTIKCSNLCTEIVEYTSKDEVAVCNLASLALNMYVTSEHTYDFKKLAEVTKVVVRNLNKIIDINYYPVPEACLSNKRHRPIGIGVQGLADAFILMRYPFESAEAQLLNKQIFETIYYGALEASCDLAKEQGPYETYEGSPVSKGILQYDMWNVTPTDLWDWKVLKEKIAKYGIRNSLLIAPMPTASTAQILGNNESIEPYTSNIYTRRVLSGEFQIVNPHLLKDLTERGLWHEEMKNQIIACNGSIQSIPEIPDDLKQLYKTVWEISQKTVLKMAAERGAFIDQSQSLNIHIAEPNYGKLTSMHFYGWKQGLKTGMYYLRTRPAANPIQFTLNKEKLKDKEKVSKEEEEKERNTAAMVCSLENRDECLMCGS

[7] = molecular target: Acyl-coenzyme A thioesterase 9, mitochondrial (Homo sapiens) (UniProt Q9Y305); experiment: Binding affinity to ACOT9 in human NCI-H23 cells at 1 uM by mass spectrometry based pull down assay; format: cell-based; summary of the method: as §1
Sequence of Acyl-coenzyme A thioesterase 9, mitochondrial (Homo sapiens) (Q9Y305 whole entry): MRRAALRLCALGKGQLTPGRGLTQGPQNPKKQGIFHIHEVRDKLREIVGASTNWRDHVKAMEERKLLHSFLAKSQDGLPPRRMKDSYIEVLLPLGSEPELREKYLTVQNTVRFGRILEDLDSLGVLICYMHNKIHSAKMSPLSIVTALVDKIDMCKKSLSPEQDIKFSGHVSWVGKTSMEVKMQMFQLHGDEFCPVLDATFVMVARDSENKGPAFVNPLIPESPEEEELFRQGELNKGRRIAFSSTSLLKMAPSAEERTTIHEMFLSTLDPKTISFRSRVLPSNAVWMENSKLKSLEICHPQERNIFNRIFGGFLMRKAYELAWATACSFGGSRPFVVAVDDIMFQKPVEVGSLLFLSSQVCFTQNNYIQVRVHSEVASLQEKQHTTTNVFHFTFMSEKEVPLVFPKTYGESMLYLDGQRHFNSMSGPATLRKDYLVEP

[8] = molecular target: Mitogen-activated protein kinase 1 (Homo sapiens) (UniProt P28482); experiment: Binding affinity to MAPK1 in human NCI-H23 cells at 1 uM by mass spectrometry based pull down assay; format: cell-based
Sequence of Mitogen-activated protein kinase 1 (Homo sapiens) (P28482 whole entry): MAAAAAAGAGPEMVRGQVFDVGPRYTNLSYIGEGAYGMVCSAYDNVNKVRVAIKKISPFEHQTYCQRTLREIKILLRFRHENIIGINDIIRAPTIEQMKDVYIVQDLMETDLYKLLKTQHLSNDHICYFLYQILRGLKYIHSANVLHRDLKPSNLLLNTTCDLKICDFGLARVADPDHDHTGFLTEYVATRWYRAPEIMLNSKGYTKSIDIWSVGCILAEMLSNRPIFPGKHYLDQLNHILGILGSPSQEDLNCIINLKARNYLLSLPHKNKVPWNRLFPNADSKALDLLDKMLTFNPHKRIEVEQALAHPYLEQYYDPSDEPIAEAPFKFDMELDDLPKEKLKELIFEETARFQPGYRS

[9] = molecular target: T-complex protein 1 subunit epsilon (Homo sapiens) (UniProt P48643); experiment: Binding affinity to CCT5 in human NCI-H358 cells at 1 uM by mass spectrometry based pull down assay; format: cell-based
Sequence of T-complex protein 1 subunit epsilon (Homo sapiens) (P48643 whole entry, the tested form may be a part, one chain of several): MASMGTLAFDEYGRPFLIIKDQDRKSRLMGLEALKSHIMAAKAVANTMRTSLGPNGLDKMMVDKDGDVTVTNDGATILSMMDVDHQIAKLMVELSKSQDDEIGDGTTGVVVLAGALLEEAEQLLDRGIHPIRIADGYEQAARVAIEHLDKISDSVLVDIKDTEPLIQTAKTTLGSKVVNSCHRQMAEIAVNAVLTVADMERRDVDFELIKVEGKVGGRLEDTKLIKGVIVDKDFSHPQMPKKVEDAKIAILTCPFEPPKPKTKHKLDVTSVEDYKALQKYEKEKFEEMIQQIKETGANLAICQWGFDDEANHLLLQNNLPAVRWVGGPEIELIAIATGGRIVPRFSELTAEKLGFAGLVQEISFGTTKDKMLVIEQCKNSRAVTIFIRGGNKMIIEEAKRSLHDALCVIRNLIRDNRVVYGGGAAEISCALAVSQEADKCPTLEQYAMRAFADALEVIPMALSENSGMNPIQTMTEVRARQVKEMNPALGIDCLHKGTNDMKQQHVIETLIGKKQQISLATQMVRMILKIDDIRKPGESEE

[10] = molecular target: LIM domain kinase 1 (Homo sapiens) (UniProt P53667); experiment: Binding affinity to LIMK1 in human NCI-H358 cells at 1 uM by mass spectrometry based pull down assay; format: cell-based
[11] = molecular target: E3 ubiquitin-protein ligase UBR4 (Homo sapiens) (UniProt Q5T4S7); experiment: Binding affinity to UBR4 in human NCI-H358 cells at 1 uM by mass spectrometry based pull down assay; format: cell-based
[12] = molecular target: Proteasome activator complex subunit 2 (Homo sapiens) (UniProt Q9UL46); experiment: Binding affinity to PSME2 in human NCI-H358 cells at 1 uM by mass spectrometry based pull down assay; format: cell-based
NCI-H358 = experiment: Binding affinity to PSMA7 in human NCI-H358 cells at 1 uM by mass spectrometry based pull down assay; format: cell-based
[13] = molecular target: Ribosomal protein S6 kinase alpha-3 (Homo sapiens) (UniProt P51812); experiment: Binding affinity to RPS6KA3 in human NCI-H358 cells at 1 uM by mass spectrometry based pull down assay; format: cell-based
[14] = molecular target: 80S Ribosome (Homo sapiens) (UniProt P08865+P42677+P62753+P15880+P23396+P61247+P62701+P22090+P46782+P62081+P62241+P46781+P46783+P62280+P25398+P62277+P62263+P62841+P62244+P62249+P08708+P62269+P39019+P60866+P63220+P62266+P62847+P62851+P62854+P62979+P62857+P62273+P62861+P39023+P36578+P46777+Q02878+P18124+P62424+P62917+P32969+P27635+P62906+P62913+P30050+P26373+P40429+P50914+P61313+P18621+Q07020+Q02543+P84098+P46778+P35268+P62829+P62750+P83731+P61254+P61353+P46776+P46779+P47914+P62888+P62899+P62910+P49207+P42766+P18077+Q9Y3U8+P83881+P61927+P61513+P63173+P62891+P62945+P05388+P05386); experiment: Binding affinity to RPS11 in human NCI-H358 cells at 1 uM by mass spectrometry based pull down assay; format: cell-based
[15] = molecular target: Sequestosome-1 (Homo sapiens) (UniProt Q13501); experiment: Binding affinity to SQSTM1 in human NCI-H358 cells at 1 uM by mass spectrometry based pull down assay; format: cell-based
Sequence of Sequestosome-1 (Homo sapiens) (Q13501 whole entry): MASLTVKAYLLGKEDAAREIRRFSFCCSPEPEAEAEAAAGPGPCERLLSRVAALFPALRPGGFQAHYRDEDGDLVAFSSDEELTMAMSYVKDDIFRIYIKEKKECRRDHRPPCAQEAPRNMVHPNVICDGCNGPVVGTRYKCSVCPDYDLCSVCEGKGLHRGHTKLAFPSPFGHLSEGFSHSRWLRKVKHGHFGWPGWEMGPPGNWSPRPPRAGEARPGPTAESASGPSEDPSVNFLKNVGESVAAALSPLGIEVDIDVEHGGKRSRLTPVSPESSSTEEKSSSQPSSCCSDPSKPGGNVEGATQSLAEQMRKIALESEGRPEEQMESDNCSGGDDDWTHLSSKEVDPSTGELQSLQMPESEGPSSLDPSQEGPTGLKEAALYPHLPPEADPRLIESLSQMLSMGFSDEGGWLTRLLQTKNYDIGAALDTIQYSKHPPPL

[16] = molecular target: V-type proton ATPase catalytic subunit A (Homo sapiens) (UniProt P38606); experiment: Binding affinity to ATP6V1A in human NCI-H358 cells at 1 uM by mass spectrometry based pull down assay; format: cell-based
[17] = molecular target: General vesicular transport factor p115 (Homo sapiens) (UniProt O60763); experiment: Binding affinity to USO1 in human NCI-H358 cells at 1 uM by mass spectrometry based pull down assay; format: cell-based
Gelsolin (Homo sapiens) = Gelsolin (Homo sapiens) (UniProt P06396); experiment: Binding affinity to GSN in human NCI-H358 cells at 1 uM by mass spectrometry based pull down assay; format: cell-based
[18] = molecular target: Aminoacyl tRNA synthase complex-interacting multifunctional protein 1 (Homo sapiens) (UniProt Q12904); experiment: Binding affinity to AIMP1 in human NCI-H358 cells at 1 uM by mass spectrometry based pull down assay; format: cell-based; summary of the method: as §1
Sequence of Aminoacyl tRNA synthase complex-interacting multifunctional protein 1 (Homo sapiens) (Q12904 whole entry, one chain of several): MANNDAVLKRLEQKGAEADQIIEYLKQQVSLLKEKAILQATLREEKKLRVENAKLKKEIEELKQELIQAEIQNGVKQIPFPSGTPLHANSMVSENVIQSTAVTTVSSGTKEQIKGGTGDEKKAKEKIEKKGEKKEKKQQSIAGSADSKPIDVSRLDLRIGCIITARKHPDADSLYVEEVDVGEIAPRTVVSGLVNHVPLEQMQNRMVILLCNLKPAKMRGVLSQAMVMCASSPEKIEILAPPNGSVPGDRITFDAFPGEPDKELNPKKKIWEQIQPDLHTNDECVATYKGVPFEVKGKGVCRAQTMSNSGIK

[19] = molecular target: DNA replication licensing factor MCM4 (Homo sapiens) (UniProt P33991); experiment: Binding affinity to MCM4 in human NCI-H358 cells at 1 uM by mass spectrometry based pull down assay; format: cell-based
Sequence of DNA replication licensing factor MCM4 (Homo sapiens) (P33991 whole entry): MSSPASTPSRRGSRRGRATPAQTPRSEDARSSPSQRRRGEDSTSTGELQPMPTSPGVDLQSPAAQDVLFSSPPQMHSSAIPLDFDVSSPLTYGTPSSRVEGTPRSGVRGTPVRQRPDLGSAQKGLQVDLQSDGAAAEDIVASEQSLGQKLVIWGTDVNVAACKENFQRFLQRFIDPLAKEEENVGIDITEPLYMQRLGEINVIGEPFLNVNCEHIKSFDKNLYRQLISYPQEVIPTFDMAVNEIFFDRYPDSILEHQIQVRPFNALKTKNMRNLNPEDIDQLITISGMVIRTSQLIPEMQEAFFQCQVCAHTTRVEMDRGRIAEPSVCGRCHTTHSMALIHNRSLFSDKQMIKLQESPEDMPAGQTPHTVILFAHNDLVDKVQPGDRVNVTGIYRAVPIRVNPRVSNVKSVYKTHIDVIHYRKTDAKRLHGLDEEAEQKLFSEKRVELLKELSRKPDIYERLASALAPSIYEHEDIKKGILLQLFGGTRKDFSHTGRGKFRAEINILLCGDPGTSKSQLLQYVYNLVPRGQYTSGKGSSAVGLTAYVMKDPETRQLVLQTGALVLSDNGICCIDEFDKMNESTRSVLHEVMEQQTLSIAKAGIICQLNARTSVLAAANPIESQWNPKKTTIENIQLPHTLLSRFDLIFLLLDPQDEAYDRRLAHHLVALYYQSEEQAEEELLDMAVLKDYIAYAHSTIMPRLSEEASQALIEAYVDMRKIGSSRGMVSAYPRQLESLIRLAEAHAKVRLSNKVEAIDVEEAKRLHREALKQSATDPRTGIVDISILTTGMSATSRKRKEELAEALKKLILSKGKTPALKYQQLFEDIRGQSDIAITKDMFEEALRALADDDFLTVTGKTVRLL

[20] = molecular target: DnaJ homolog subfamily A member 1 (Homo sapiens) (UniProt P31689); experiment: Binding affinity to DNAJA1 in human NCI-H358 cells at 1 uM by mass spectrometry based pull down assay; format: cell-based
Sequence of DnaJ homolog subfamily A member 1 (Homo sapiens) (P31689 whole entry, the tested form may be a part): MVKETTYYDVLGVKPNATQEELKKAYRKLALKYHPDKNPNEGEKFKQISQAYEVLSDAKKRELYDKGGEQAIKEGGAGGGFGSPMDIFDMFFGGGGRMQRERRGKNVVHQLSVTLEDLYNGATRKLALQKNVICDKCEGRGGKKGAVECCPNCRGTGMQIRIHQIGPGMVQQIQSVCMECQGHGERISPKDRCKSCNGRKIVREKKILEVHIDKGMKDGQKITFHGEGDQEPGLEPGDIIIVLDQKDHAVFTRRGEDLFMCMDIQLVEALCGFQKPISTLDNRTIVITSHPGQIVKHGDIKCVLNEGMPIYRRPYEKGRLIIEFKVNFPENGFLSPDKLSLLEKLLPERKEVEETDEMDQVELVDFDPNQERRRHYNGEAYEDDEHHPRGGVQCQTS

[21] = molecular target: Serine/threonine-protein kinase RIO3 (Homo sapiens) (UniProt O14730); experiment: Inhibition of full length human RIOK3 (1 to 519 residues) expressed in bacterial expression system assessed as enzyme activity at 10 uM by KINOMEScan assay relative to control; set-up: scale not given: the % may be the effect or the level left
Sequence of Serine/threonine-protein kinase RIO3 (Homo sapiens) (O14730 whole entry, the tested form may be a part): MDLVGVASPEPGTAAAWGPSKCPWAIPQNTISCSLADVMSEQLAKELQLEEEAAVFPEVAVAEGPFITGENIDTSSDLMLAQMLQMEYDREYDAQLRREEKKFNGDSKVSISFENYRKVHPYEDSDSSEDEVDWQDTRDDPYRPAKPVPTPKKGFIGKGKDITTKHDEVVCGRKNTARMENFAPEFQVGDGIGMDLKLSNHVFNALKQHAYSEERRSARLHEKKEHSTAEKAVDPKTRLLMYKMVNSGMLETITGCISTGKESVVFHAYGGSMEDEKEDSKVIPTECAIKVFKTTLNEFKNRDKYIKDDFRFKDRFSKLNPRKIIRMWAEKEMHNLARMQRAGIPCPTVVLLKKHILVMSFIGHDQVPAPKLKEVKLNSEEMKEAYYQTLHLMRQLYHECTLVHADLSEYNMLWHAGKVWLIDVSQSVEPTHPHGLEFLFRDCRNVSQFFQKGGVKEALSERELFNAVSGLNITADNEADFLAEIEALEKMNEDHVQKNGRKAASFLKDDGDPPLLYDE
Summary of the method: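 In vitro ATP-site competition binding assay (KinomeScan) across a panel of 456 kinases. Compound was tested at 1 and 10 μM. The read-out is the binding inhibition score relative to control.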

[22] = molecular target: Serine/threonine-protein kinase 36 (Homo sapiens) (UniProt Q9NRP7); experiment: Inhibition of human STK36 (1 to 271 residues) expressed in bacterial expression system assessed as enzyme activity at 10 uM by KINOMEScan assay relative to control; set-up: scale not given: the % may be the effect or the level left
Summary of the method: (§2)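 In vitro ATP-site competition binding assay across a panel of 456 kinases, with compound tested at 1 and 10 μM.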

[23] = molecular target: Ribosomal protein S6 kinase alpha-6 (Homo sapiens) (UniProt Q9UK32); experiment: Inhibition of human RSK4 (1 to 397 residues) expressed in mammalian expression system assessed as enzyme activity at 10 uM by KINOMEScan assay relative to control; set-up: scale not given: the % may be the effect or the level left; summary of the method: as §2

Sequence of Tropomyosin alpha-4 chain (Homo sapiens) (P67936 whole entry): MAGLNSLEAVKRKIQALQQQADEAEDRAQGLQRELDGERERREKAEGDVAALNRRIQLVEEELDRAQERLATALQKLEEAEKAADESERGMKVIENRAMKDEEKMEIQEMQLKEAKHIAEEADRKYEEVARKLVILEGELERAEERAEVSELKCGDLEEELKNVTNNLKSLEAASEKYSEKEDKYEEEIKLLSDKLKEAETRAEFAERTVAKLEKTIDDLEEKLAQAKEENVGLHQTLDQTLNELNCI

Activity [1]: Active | Activity [2]: Active | Activity [3]: Active | Activity [4]: Active | Activity [5]: Active | Activity [6]: Active | Activity [7]: Active | Activity [8]: Active | Activity [9]: Active | Activity [10]: Active | Activity [11]: Active | Activity [12]: Active | Activity [13]: Active | Activity [14]: Active | Activity [15]: Active | Activity [16]: Active | Activity [17]: Active | Activity (Gelsolin (Homo sapiens)): Active | Activity [18]: Active | Activity [19]: Active | Activity [20]: Active
Structure (SMILES): C=CC(=O)Nc1ccccc1Nc1nc(Nc2ccc(N3CCN(CCOCCOCCOCCNC(=O)CCCC[C@@H]4SC[C@@H]5NC(=O)N[C@@H]54)CC3)cc2)ncc1Cl
Activity (NCI-H358): Active

Structure (SMILES): COc1cc(O)c2c(c1)/C=C/C[C@H](O)[C@H](O)C(=O)/C=C\C[C@H](C)OC2=O
Activity [21]: 0% | Activity [22]: 0.95% | Activity [23]: 3%

Source: ChEMBL document CHEMBL4118021, “Studies of TAK1-centered polypharmacology with novel covalent TAK1 inhibitors” (Bioorg Med Chem, 2017)
